Test results reported in ChEMBL document CHEMBL1141552, “Synthesis and antitubercular activity of 7-(R)- and 7-(S)-methyl-2-nitro-6-(S)-(4-(trifluoromethoxy)benzyloxy)-6,7-dihydro-5H-imidazo[2,1-b][1,3]oxazines, analogues of PA-824” (Bioorg Med Chem Lett, 2008).
≈ marks a conversion by molar mass, not a printed value.

Tested on: Mycobacterium tuberculosis
Experiment: Antitubercular activity against Mycobacterium tuberculosis H37Rv under aerobic conditions
Type: functional
Outline: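 Broth dilution MIC99 against Mtb H37Rv (ATCC 27294) and its H37Rv mutants under aerobic conditions. Compound stocks were made in DMSO at 20 mM.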
For C[C@H]1Oc2nc([N+](=O)[O-])cn2C[C@@H]1OCc1ccc(OC(F)(F)F)cc1, the MIC was 0.2 µM (≈ 0.0747 µg/mL).
For C[C@@H]1Oc2nc([N+](=O)[O-])cn2C[C@@H]1OCc1ccc(OC(F)(F)F)cc1, the MIC was 0.2 µM (≈ 0.0747 µg/mL).
For O=[N+]([O-])c1cn2c(n1)OC[C@@H](OCc1ccc(OC(F)(F)F)cc1)C2 [PRETOMANID], the MIC was 0.4 µM (≈ 0.144 µg/mL).

Tested on: Mycobacterium tuberculosis
Experiment: Antitubercular activity against Mycobacterium tuberculosis H37Rv by oxygen depletion assay
Type: functional
Outline: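 Early-log Mtb cultures in Dubos broth were diluted 100-fold and sealed at a 0.5 head-space ratio, then stirred for 20 days to reach NRP-2. The cells were handled anaerobically and exposed to 1.95–500 μM drug in two-fold dilutions for 7 days at 37°C. After three washes, the cells were spotted on 7H11 agar for 3 weeks. MAC was taken as the concentration giving 90% reduction in visible growth.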
With C[C@H]1Oc2nc([N+](=O)[O-])cn2C[C@@H]1OCc1ccc(OC(F)(F)F)cc1 the MAC was 8 µM.
In the case of C[C@@H]1Oc2nc([N+](=O)[O-])cn2C[C@@H]1OCc1ccc(OC(F)(F)F)cc1, the MAC is reported as 16 µM.
Compound O=[N+]([O-])c1cn2c(n1)OC[C@@H](OCc1ccc(OC(F)(F)F)cc1)C2 [PRETOMANID] has an MAC of 8 µM.

Tested on: not listed separately
Experiment: Aqueous solubility of the compound
Type: physicochemical
Outline: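 Excess solid (3–5 mg) shaken in 0.5 mL water for 3 days, then centrifuged at 10,000g for 5 min. Supernatant diluted in water and analysed by LC/MS with UV peak area at 310 nm. Concentration read from a previously determined calibration curve, corrected for dilution.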
With C[C@H]1Oc2nc([N+](=O)[O-])cn2C[C@@H]1OCc1ccc(OC(F)(F)F)cc1 the solubility was 10.3 µg/mL (≈ 27.6 µM).
C[C@@H]1Oc2nc([N+](=O)[O-])cn2C[C@@H]1OCc1ccc(OC(F)(F)F)cc1 gave a solubility of 9.89 µg/mL (≈ 26.5 µM).
O=[N+]([O-])c1cn2c(n1)OC[C@@H](OCc1ccc(OC(F)(F)F)cc1)C2 [PRETOMANID] gave a solubility of 10.2 µg/mL (≈ 28.4 µM).
